Values joined by “and” are separate entries in the source; they are usually repeats but may differ in a detail not shown here. Identical values can stand only once. Hit rate of the full screen: of about 350,000 compounds, about 740 (0.21%) were called active.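 How the source made its calls: active means every replicate reaching activation of at least 50%, whatever the mean replicate activation; inconclusive means replicates that disagree or another doubt; inactive means the rest.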 This excerpt belongs to a sample that is enriched for actives.
Assay: compounds raising PGC1a acetylation signal, primary screen, PGC1a modulator project, cell-based, U2OS, AlphaScreen, signal-increasing mode (AID 651723)
Conditions: overnight, at 15.6 µM, active compounds read high
In short: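 Incubation: overnight compound treatment, 37 °C. System: U2OS cells transduced with flag-tagged PGC1a and GCN5 acetyltransferase. Detection: AlphaScreen lysate read. Compound: single-point compound dosing.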

Row | SMILES | activation
1 | Cc1nc(Nc2ccc3c(c2)OCCO3)c2nnn(Cc3ccccc3Cl)c2n1 | -56.2% (inactive)
2 | Cc1cc(C)c2c(-n3cccc3)c(C(=O)NNS(=O)(=O)c3ccc(F)cc3)sc2n1 | 132% (active)
3 | COc1ccc(C(=O)Nc2nc(-c3ccc(OC)cc3)c(-c3ccc([N+](=O)[O-])cc3)s2)cc1 | 55.6% (active)
4 | O=C1CN(S(=O)(=O)Cc2ccccc2)C[C@@H]2[C@@H](c3ccc(C#Cc4cccc(F)c4)cc3)[C@@H](CO)N12 | 60.3% (active)
5 | Cn1c2c(c(=O)n(C)c1=O)C(c1cccc(F)c1)C(C#N)=C(N)O2 (stereo not given) | -80.9% (inactive)
6 | N=C1C(c2nc3ccccc3s2)=C(O)CN1NC(=O)c1ccc([N+](=O)[O-])cc1 | -100% (inactive)
7 | CN(C)c1ccc(-n2cccc2/C=N/n2cnnc2)cc1 | -55.5% (inactive)
8 | C[C@@H]1CCCCO[C@@H](CN(C)CC2CC2)[C@H](C)CN([C@H](C)CO)C(=O)c2cc(NS(=O)(=O)c3ccccc3)ccc2O1 | -56.4% (inactive)
9 | O=C(Nc1ccc2c(c1)OCO2)N[C@H]1CC[C@H](CCNC(=O)C2CCC2)O[C@@H]1CO | -46.2% (inactive)
10 | Cc1cc(C)nc(S/C=C/C(=O)c2ccccc2)n1 | 63.2% (active)
11 | O=C(CSc1nnc(Cn2cnc3ccccc32)o1)c1ccccc1 | 59.8% (active)
12 | CCc1cc2c(N3CCN(c4nnc(CC)s4)CC3)ncnc2s1 | 53.5% (active)
13 | C[C@H](CO)N1C[C@H](C)[C@@H](CN(C)Cc2cccnc2)Oc2cc(C3=CCCC3)ccc2S1(=O)=O | -50.5% (inactive)
14 | N#Cc1c(N)nc2c3c(sc(=N)c2c1N)NC(=O)CC3c1ccccc1Cl (stereo not given) | 67.8% (active)
15 | Cc1cc(C)n(-c2nc(O)cc(=O)[nH]2)n1 | -36.3% (inactive)
16 | Cc1cccc(CS(=O)(=O)c2ncc(Cl)c(C(=O)Nc3ccc(F)cc3)n2)c1 | 138% (active)
17 | CCn1c(/C=C/c2ccc([N+](=O)[O-])o2)nc2ccccc2c1=O | 149% (active)
18 | S=C1NC(c2ccccc2)=NCN1c1ccc(Br)cc1 | -80.9% (inactive)
19 | C=CCn1c(=NC(=O)c2ccc(S(=O)(=O)N3CCCC3)cc2)sc2cc(NC(C)=O)ccc21 | -51.1% (inactive)
20 | N#Cc1cccc(NC(=O)COC(=O)c2ccccc2C(=O)c2ccc(Cl)c([N+](=O)[O-])c2)c1 | -46.9% (inactive)
21 | CCOC(=O)c1c(NC(=O)CSc2cn(CC)c3ccccc23)sc2c1CCC2 | 67.2% (active)
22 | O=[N+]([O-])c1c(NCCO)cc(Sc2nc3ccccc3s2)c2nonc12 | -45% (inactive)
23 | Cc1cc(C)cc(N(CC(=O)Nc2c(C)n(C)n(-c3ccccc3)c2=O)S(C)(=O)=O)c1 | -49.5% (inactive)
24 | CC/C(=N\NC(=O)c1ccccc1Cl)c1ccc(Br)s1 | -82.8% (inactive)
25 | O=C(Nc1cccc(Cl)c1)c1cncn1-c1ccc(F)cc1 | -44.8% (inactive)

Row | SMILES | activation
26 | Cc1ccc(S(=O)(=O)Nc2ccc3c(c2)C(=O)N([C@H](C)CO)C[C@H](C)[C@H](CN(C)C(=O)NC(C)C)OCCCC[C@@H](C)O3)cc1 | -41.5% (inactive)
27 | C[C@H](CO)N1C[C@H](C)[C@H](CN(C)Cc2ccc(C(=O)O)cc2)Oc2ncc(-c3ccccc3)cc2C1=O | -41.5% (inactive)
28 | Cc1cc(C(=O)N/N=C\C(Br)=C\c2ccccc2)c(C)o1 | 85.5% (active)
29 | Cc1noc(C)c1S(=O)(=O)N(C)C[C@H]1Oc2ccc(NS(=O)(=O)c3cccs3)cc2C(=O)N([C@H](C)CO)C[C@H]1C | -48% (inactive)
30 | COc1ccc(CC(NC(C)=O)C(=O)N2CCN(C(=O)Nc3cccc(Cl)c3)CC2)cc1OC (stereo not given) | -50.7% (inactive)
31 | Cc1nc(SCC(=O)NC2CCCC2)[nH]c(=O)c1C | -42.3% (inactive)
32 | O=S(=O)(O)c1nc2ccccc2n1Cc1ccc(Cl)cc1 | -47.2% (inactive)
33 | N#Cc1ccc(-c2ccc([C@@H]3[C@H]4CNC[C@@H]3N4Cc3ccc4c(c3)OCO4)cc2)cc1 | -48.1% (inactive)
34 | CCOCCc1nn2c(=O)cc(CSCC(=O)Nc3cccc(C)c3C)nc2s1 | -38.7% (inactive)
35 | CC(C)Cc1nn2c(=O)cc(O)nc2s1 | -40.3% (inactive)
36 | Cc1cccc(-c2ccc(C3[C@@H]4CN(C(=O)Nc5ccc(C(F)(F)F)cc5)C[C@H]3N4)cc2)c1 (stereo not given in full) | -92.4% (inactive) and -92.8% (inactive)
37 | CCOC(=O)CSc1nccc(N(C)C)c1C#N | -9.86% (inactive)
38 | c1ccc2c(-c3nn4nnnc4c4ccccc34)cccc2c1 | 71% (active)
39 | COc1cccc(CNC(=O)CCC2CCCN(Cc3ccc(OC(F)F)cc3)C2)c1 (stereo not given) | -52.5% (inactive)
40 | CCOC(=O)C1=CC[C@@H](c2ccccc2)N(S(=O)(=O)c2ccc(C)cc2)[C@H]1c1ccc(CC)cc1 | 75.7% (active)
41 | COc1ccc(C2CC(c3cccs3)=NN2c2nc(C)c(C(C)=O)s2)cc1OC (stereo not given) | 83.1% (active)
42 | CN1CCc2c(sc3c2c(NCc2ccco2)nc2nnnn23)C1 | -44.7% (inactive)
43 | CCOc1ccccc1CN1CCN(C2CCC2)CC1CCO (stereo not given) | -74.8% (inactive)
44 | CN1/C(=C\C(=O)c2oc3ccccc3c2N)C(C)(C)c2ccccc21 | -86.9% (inactive)
45 | CCN(CC)C(=O)c1ccc(O)c(OC)c1 | -55.9% (inactive)
46 | Cc1cc(C)c(S(=O)(=O)NCC2CCC(C(=O)NCc3ccc4c(c3)OCO4)CC2)c(C)c1 (stereo not given) | -43.2% (inactive)
47 | COc1ccc(C(=O)NN(C)c2nc(-c3ccccc3)cc(C)c2S(C)(=O)=O)cc1 | 87.7% (active)
48 | CC1(C)CCSC(/C=C/c2ccccc2)=N1 | 183% (active)
49 | CN1OC[C@@H]2CN(S(=O)(=O)c3cccc4ccccc34)[C@H](c3ccc(N4CCCCC4)cc3)C[C@@H]21 | -47.9% (inactive)
50 | CCc1ccc(N2CC(O)=C(c3nc4ccccc4c(=O)[nH]3)C2=N)cc1 | 165% (active)

Row | SMILES | activation
51 | Cc1cccc(C2C3=C(CCCC3=O)N=C3c4ccccc4C(=O)C32)c1 (stereo not given) | 80% (active)
52 | CC(=O)NC1CCN(CC(=O)Nc2nccs2)CC1 | -50.3% (inactive)
53 | NC(=O)Cc1ccc2c(c1)[nH]c1ccccc12 | 116% (active)
54 | COCCNC(=O)CSc1nc2c(n1-c1ccccc1)CCCC2 | -43.7% (inactive)
55 | O=C(/C=C/Sc1ncn[nH]1)c1ccc(Cl)cc1 | 109% (active)
56 | O=[N+]([O-])c1ccc(C=Nc2ccc(Cl)cc2Cl)s1 | 68.4% (active)
57 | COc1ccc(Oc2c(Cl)cnn(-c3ccccc3)c2=O)cc1 | 112% (active)
58 | CC(C)C(OC(=O)c1cccs1)C(=O)NC1CCCCC1 (stereo not given) | 90.6% (active)
59 | O=C(NCc1ccccc1)C(c1ccccc1)N(C(=O)c1csnn1)c1ccc(F)cc1 (stereo not given) | 85.7% (active)
60 | CCOC(=O)c1ccc2[nH]c(C)c(CN3CCN(C)CC3)c(=O)c2c1 | -59.3% (inactive)
61 | COc1ccc(NC(=O)C2(C)Cc3c(-c4cccc(NC(C)=O)c4)ccnc3O2)cc1 (stereo not given) | 71.2% (active)
62 | C[C@@H]1CCCCO[C@@H](CN(C)CC2CC2)[C@@H](C)CN([C@H](C)CO)C(=O)c2cc(NC(=O)C3CCCCC3)ccc2O1 | -52.5% (inactive)
63 | CC(C)(C)c1cc(C(=O)N/N=C/c2ccc([N+](=O)[O-])s2)n[nH]1 | 80.1% (active)
64 | COc1ccc(-c2ccc(CCC(=O)O)n2NC(=O)c2ccc(C(C)(C)C)cc2)cc1 | -43.5% (inactive)
65 | CCc1ccc(NC(=O)Nc2ccncc2)cc1 | -48.9% (inactive)
66 | CCc1ccc(NC(=O)CSc2nnc(-c3cnccn3)n2Cc2ccco2)cc1 | -45.6% (inactive)
67 | Cc1oc2c(c1C(=O)N1CCOCC1)C(=O)c1ccccc1C2=O | -42.9% (inactive)
68 | Cc1ccc(-c2c[n+](CC(=O)Nc3ccccc3)c3n2CCC3)cc1 | -43.3% (inactive)
69 | Cc1[nH]c(=O)c(C(=O)/C=C/c2ccccc2)c2c1CCCC2 | -53.2% (inactive)
70 | Cc1noc(C)c1S(=O)(=O)Nc1ccc2c(c1)C(=O)N([C@@H](C)CO)C[C@@H](C)[C@@H](CN(C)S(=O)(=O)c1ccccc1)O2 | -50.3% (inactive)
71 | NC(=O)N/N=C\c1cccs1 | -76.7% (inactive)
72 | COc1ccc(C#Cc2ccc([C@H]3[C@@H](CO)N4CCCCN(C(=O)Nc5ccccc5)C[C@H]34)cc2)cc1 | 77.7% (active)
73 | CC(C)C#Cc1cnc2c(c1)C(=O)N([C@@H](C)CO)C[C@@H](C)[C@@H](CN(C)C(=O)CN1CCOCC1)O2 | -58.3% (inactive)
74 | COc1ccc(C(=O)/C=C/c2cccnc2)c(OC)c1 | 70.7% (active)
75 | N#Cc1ccc(-c2ccc(C3[C@@H]4CN(S(=O)(=O)c5ccc(F)cc5)C[C@H]3N4)cc2)cc1 (stereo not given in full) | -58.1% (inactive)

Row | SMILES | activation
76 | COc1ccc(S(=O)(=O)N2CCN(C(=O)c3cccs3)CC2)cc1OC | -44% (inactive)
77 | COc1cc(NC(=O)c2[nH]cnc2C(N)=O)cc(C(=O)Nc2cccc(C(F)(F)F)c2)c1 | -62.8% (inactive)
78 | CC(C)c1cc(C(=O)N/N=C/C(Br)=C/c2ccccc2)n[nH]1 | 125% (active)
79 | N#Cc1ccc(C(c2ccc(C#N)cc2)n2cncn2)cc1 | -48.6% (inactive)
80 | COCC(=O)Nc1ccc2c(c1)OC[C@@H](C)N(CCc1ccccc1)C[C@H](C)[C@@H](OC)CN(C)C2=O | -52.2% (inactive)
81 | NC(=NC(=O)c1ccccc1)N1CCOCC1 | -84.1% (inactive)
82 | CC(C)NC(=O)Nc1ccc2c(c1)C(=O)N([C@@H](C)CO)C[C@@H](C)[C@H](CN(C)S(=O)(=O)c1ccccc1)OCCCC[C@@H](C)O2 | -124% (inactive)
83 | CCOC(=O)c1c(-c2ccc(C)cc2C)csc1NC(=O)CSc1nnnn1C | -46.2% (inactive)
84 | CC[C@H]1CN2CCc3cc(OC)c(OC)cc3[C@@H]2C[C@@H]1C[C@H]1NCCc2cc(OC)c(OC)cc21 | -83.7% (inactive)
85 | COc1ccc(NC(=O)/C(Cl)=C(/Cl)S(=O)Cc2ccc(C)cc2)cn1 (stereo not given) | -69.3% (inactive)
86 | Cc1csc(NC(=O)NC2(C(F)(F)F)Oc3ccccc3O2)n1 | 74.6% (active)
87 | O=S(=O)(c1ccc(Br)cc1)n1ccc2ccccc21 | -40.2% (inactive)
88 | Clc1ccc(-c2nnc(-c3ccccc3)nc2N2CCSCC2)cc1 | 80.9% (active)
89 | Cc1cccc(NC(=O)c2ccc([N+](=O)[O-])o2)c1 | 149% (active)
90 | C[C@H]1CN([C@@H](C)CO)C(=O)c2cc(C#Cc3ccc(F)cc3)cnc2O[C@@H]1CN(C)C(=O)Nc1ccc(F)cc1 | -44% (inactive)
91 | CCCCC(=O)Nc1ccc(C(=O)NCCCn2ccnc2)cc1 | 71.6% (active)
92 | O=C(Cc1ccccc1)N1N=C(c2ccncc2)CC1(O)C(F)(F)F (stereo not given) | -50% (inactive)
93 | COCC(=O)Nc1ccc2c(c1)OC[C@H](C)N(C(=O)c1ccccc1F)C[C@H](C)[C@H](OC)CN(C)C2=O | -42.9% (inactive)
94 | Cc1cc(C(=O)NNS(=O)(=O)c2ccccc2C(F)(F)F)nn1C(C)(C)C | 259% (active)
95 | O=C(NC1=CC(=O)c2ccccc2C1=O)c1ccccc1 | -80.8% (inactive)
96 | COc1ccc(-c2cc(=O)c3c(O)cc(O[C@@H]4O[C@H](CO[C@@H]5O[C@@H](C)[C@H](O)[C@@H](O)[C@H]5O)[C@@H](O)[C@H](O)[C@H]4O)cc3o2)cc1O | -49.5% (inactive)
97 | CC(C)CCNc1nc(N2CCCC2)c2c(c1C#N)CCN(C)C2 | 102% (active)
98 | O=S(=O)(NCc1ccccc1Br)c1ccccc1Br | 55.2% (active)
99 | Cc1nc2ccccc2c(=O)n1NC(=O)c1ccc(Cl)c([N+](=O)[O-])c1 | -44.8% (inactive)
100 | COc1ccc(N(Cc2cc3cc(OC)ccc3[nH]c2=O)S(C)(=O)=O)cc1 | 69.9% (active)
